For series [1], the system named is RAW264.7. As to the kind of experiment: Downregulation of Porphyromonas gingivalis-induced NOD2 mRNA expression in wild type mouse RAW264.7 cells at 100 ug/ml after 3 hrs by RT-PCR analysis. It is filed as functional, cell-based. The gist of the method:
(§1)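 Macrophages in RPMI 1640 with 10% FBS, 37 °C, 5% CO2, left untreated, given P. gingivalis alone or test agent alone as controls, or co-treated with P. gingivalis plus 10, 100 or 200 µg/ml for 3 h. Total RNA analysed by real-time RT-PCR (SYBR Green) for NFkB, RIP2 or NOD2, normalized to GAPDH; mean ± S.E.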

Series [2] deals with RAW264.7. The series is described as follows: Downregulation of Porphyromonas gingivalis-induced TNF-alpha protein expression in wild type mouse RAW264.7 cells at 10 to 200 ug/ml after 3 hrs by ELISA. It counts as functional, cell-based. The gist of the method: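 Macrophages left untreated, given P. gingivalis alone or test agent alone as controls, or co-treated with P. gingivalis plus 10, 100 or 200 µg/ml for 3 h. TNF-α in culture supernatant measured by ELISA kit; mean ± S.E.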
(ELISA stands for enzyme-linked immunosorbent assay.)

The test system of series [3] is RAW264.7. The series is described as follows: Downregulation of Porphyromonas gingivalis-induced NFkappaB mRNA expression in wild type mouse RAW264.7 cells at 100 ug/ml after 3 hrs by RT-PCR analysis. It is filed as functional, cell-based. The gist of the method:
as §1

Series [4] has as its system Mus musculus. As to the kind of experiment: Antiinflammatory activity in wild type C57BL/6 mouse assessed as reduction of Porphyromonas gingivalis-induced septic shock at 2 to 8 mg/kg, ip. It is filed as functional, organism-based.
Series [5] concerns RAW264.7. The series is described as follows: Downregulation of Porphyromonas gingivalis-induced RIP2 mRNA expression in wild type mouse RAW264.7 cells at 100 ug/ml after 3 hrs by RT-PCR analysis. It is filed as functional, cell-based. The gist of the method:
as §1

The subject of series [6] is RAW264.7. As to the kind of experiment: Upregulation of AP1 protein expression in wild type mouse RAW264.7 cells after 3 hrs by Western blot analysis. It is filed as functional, cell-based. The essentials:
(§2)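 Macrophages left untreated, given a scrambled (SC) peptide as negative control, or treated with low (10 µg/ml) or high (100 µg/ml) MDP for 3 h. Whole-cell and nuclear protein fractions prepared with Hepes pH 7.9 buffers and probed by Western blot for A20, AP1, MyD88 or NFκB. Triplicate assays.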
On the technique in general: In western blotting, separated proteins are transferred to a membrane and probed.

The subject of series [7] is RAW264.7. The series is described as follows: Upregulation of A20 protein expression in wild type mouse RAW264.7 cells after 3 hrs by Western blot analysis. It is filed as functional, cell-based. The essentials:
as §2

In series [8] the test system is RAW264.7. The series is described as follows: Effect on A20 protein level in wild type mouse RAW264.7 cells at 100 ug/ml after 3 hrs by Western blot analysis relative to SC peptide. It counts as functional. The essentials: as §2
For series [9], the system named is RAW264.7. The series is described as follows: Effect on Porphyromonas gingivalis-induced NOD2 mRNA level in wild type mouse RAW264.7 cells at 100 ug/ml after 3 hrs by RT-PCR analysis relative to control. It counts as functional. The gist of the method: (§3)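 Macrophages left untreated (negative control), given P. gingivalis alone (positive control), or co-treated with P. gingivalis plus low (10 µg/ml) or high (100 µg/ml) MDP for 3 h. Total mRNA analysed by real-time RT-PCR for NOD2, RIP2 or A20, normalized to GAPDH. NOD2/RIP2 expressed relative to P. gingivalis alone (100%); A20 relative to the low-dose treatment (100%). Triplicates, mean ± SEM.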

Series [10] can be described thus: Cytotoxicity against wild type mouse RAW264.7 cells assessed as survival rate at 100 ug/ml measured for 24 hrs by trypan blue assay relative to control. It is filed as cell-based. The settings on record: wild type RAW264.7 cells, read-out: Survival. The gist of the method:
(§4)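 WT mouse macrophages in RPMI 1640 with 10% FBS (37 °C, 5% CO2) were exposed to MDP for 0, 2, 4, 8, 12, 16, 18 or 24 h, then harvested with trypsin. Viability was counted by Trypan blue exclusion and expressed relative to 0 µg/ml MDP at 24 h (set as 100%). Done in triplicate; mean ± S.E.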

Series [11] concerns RAW264.7. As to the kind of experiment: Effect on MyD88 protein level in wild type mouse RAW264.7 cells at 100 ug/ml after 3 hrs by Western blot analysis relative to SC peptide. It counts as functional. The essentials: as §2
Series [12] has as its system Peritoneal macrophage. As to the kind of experiment: Effect on Porphyromonas gingivalis-induced TNFalpha expression in wild type mouse primary peritoneal macrophages at 100 ug/ml after 3 hrs by ELISA relative to control. It counts as functional. The gist of the method: (§5)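 Primary peritoneal macrophages from C57BL/6 mice cultured in RPMI 1640 with 10% FBS. Cells left untreated, given 10, 100 or 1,000 µg/ml MDP alone, given P. gingivalis alone, or co-treated with P. gingivalis plus 10, 100 or 1,000 µg/ml MDP for 3 h. TNF-α in conditioned medium measured by ELISA; mean ± S.E.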

In series [13] the test system is RAW264.7. As to the kind of experiment: Upregulation of A20 promoter DNA level in wild type mouse RAW264.7 cells at 100 ug/ml after 3 hrs by ChIP assay. It counts as functional, cell-based. The essentials: (§6)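 RAW264.7 cells treated with low (10 µg/ml) or high (100 µg/ml) MDP for 3 h, or transfected overnight with 1 µg AP1 cDNA as comparator. 10 µg nuclear extract from cross-linked cells immunoprecipitated with 1 µg anti-AP1 antibody or normal mouse IgG at 4 °C for 4 h; A20 promoter and GAPDH fragments amplified by PCR from input and IPs. Triplicates.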

The subject of series [14] is Peritoneal macrophage. The series is described as follows: Effect on Porphyromonas gingivalis-induced TNFalpha expression in wild type mouse primary peritoneal macrophages at 10 ug/ml after 3 hrs by ELISA relative to control. It is filed as functional. The gist of the method: as §5
The test system of series [15] is RAW264.7. The series is described as follows: Upregulation of A20 mRNA level in wild type mouse RAW264.7 cells at 100 ug/ml after 3 hrs by RT-PCR analysis relative to control. It is filed as functional. The gist of the method:
as §3

For series [16], the system named is RAW264.7. As to the kind of experiment: Effect on A20 mRNA level in wild type mouse RAW264.7 cells at 100 ug/ml after 3 hrs by RT-PCR analysis relative to control. It counts as functional. The gist of the method:
as §3

The test system of series [17] is RAW264.7. The series is described as follows: Upregulation of Porphyromonas gingivalis-induced p53 protein level in wild type mouse RAW264.7 cells at 10 to 1000 ug/ml after 3 hrs by Western blot analysis. It counts as functional, cell-based. The essentials: (§7)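 Macrophages treated with MDP at 0, 10, 100 or 1,000 µg/ml, alone or together with P. gingivalis, for 3 h. Total protein probed by Western blot for p21 or p53, with actin as loading control. Triplicate assays.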

Series [18] concerns RAW264.7. The series is described as follows: Effect on Porphyromonas gingivalis-induced RIP2 mRNA level in wild type mouse RAW264.7 cells at 10 ug/ml after 3 hrs by RT-PCR analysis relative to control. It counts as functional. The gist of the method:
as §3

In series [19] the test system is RAW264.7. As to the kind of experiment: Effect on Porphyromonas gingivalis-induced NOD2 mRNA level in wild type mouse RAW264.7 cells at 10 ug/ml after 3 hrs by RT-PCR analysis relative to control. It counts as functional. The essentials: as §3
In series [20] the test system is RAW264.7. As to the kind of experiment: Effect on Porphyromonas gingivalis-induced RIP2 mRNA level in wild type mouse RAW264.7 cells at 100 ug/ml after 3 hrs by RT-PCR analysis relative to control. It counts as functional. The essentials:
as §3

Series [21] can be described thus: Cytotoxicity against wild type mouse RAW264.7 cells assessed as survival rate at 10 ug/ml measured for 24 hrs by trypan blue assay relative to control. It counts as cell-based. To be noted: wild type RAW264.7 cells, read-out: Survival. The essentials: as §4
Series [22] deals with RAW264.7. The series is described as follows: Effect on AP1 protein level in wild type mouse RAW264.7 cells at 10 ug/ml after 3 hrs by Western blot analysis relative to SC peptide. It counts as functional. The gist of the method:
as §2

The test system of series [23] is RAW264.7. As to the kind of experiment: Effect on NFkappaB protein level in wild type mouse RAW264.7 cells at 100 ug/ml after 3 hrs by Western blot analysis relative to SC peptide. It is filed as functional. The essentials:
as §2

The subject of series [24] is RAW264.7. The series is described as follows: Effect on AP1 protein level in wild type mouse RAW264.7 cells at 100 ug/ml after 3 hrs by Western blot analysis relative to SC peptide. It is filed as functional. The gist of the method:
as §2

Series [25] deals with RAW264.7. The series is described as follows: Effect on MyD88 protein level in wild type mouse RAW264.7 cells at 10 ug/ml after 3 hrs by Western blot analysis relative to SC peptide. It is filed as functional. The essentials: as §2
The nature of series [26]: Cytotoxicity against wild type mouse RAW264.7 cells assessed as survival rate at 1 mg/ml measured for 24 hrs by trypan blue assay relative to control. It is filed as cell-based. The settings on record: wild type RAW264.7 cells, read-out: Survival. The gist of the method: as §4
For series [27], the system named is RAW264.7. The series is described as follows: Effect on A20 protein level in wild type mouse RAW264.7 cells at 10 ug/ml after 3 hrs by Western blot analysis relative to SC peptide. It is filed as functional. The gist of the method:
as §2

In series [28] the test system is Mus musculus. As to the kind of experiment: Antiinflammatory activity in wild type C57BL/6 mouse assessed as reduction of Porphyromonas gingivalis-induced septic shock at 8 mg/kg, ip. It counts as functional, organism-based.
In series [29] the test system is RAW264.7. The series is described as follows: Upregulation of A20 promoter DNA level in wild type mouse RAW264.7 cells at 10 ug/ml after 3 hrs by ChIP assay. It counts as functional, cell-based. The gist of the method: as §6
The test system of series [30] is RAW264.7. The series is described as follows: Upregulation of Porphyromonas gingivalis-induced p21 protein level in wild type mouse RAW264.7 cells at 10 to 1000 ug/ml after 3 hrs by Western blot analysis. It counts as functional, cell-based. The essentials:
as §7

Series [31] is described as follows: Toxicity in Porphyromonas gingivalis-induced wild type C57BL/6 mouse septic shock model assessed as mortality at 2 mg/kg, ip. It counts as organism-based. The settings on record: in vivo. The essentials: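 Mice were 8–10-week-old WT C57BL/6, kept specific pathogen-free. They received a single i.p. co-injection of P. gingivalis (1 × 10^8/kg) plus MDP at 2 mg/kg (50 µg/mouse). Controls were DMSO alone or P. gingivalis alone. Animals were watched continuously for endotoxic response for 2 h after injection; n = 3 per group.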

Series [32] deals with RAW264.7. The series is described as follows: Effect on A20 mRNA level in wild type mouse RAW264.7 cells at 10 ug/ml after 3 hrs by RT-PCR analysis relative to control. It is filed as functional. The essentials: as §3
Series [33] relates to RAW264.7. As to the kind of experiment: Effect on NFkappaB protein level in wild type mouse RAW264.7 cells at 10 ug/ml after 3 hrs by Western blot analysis relative to SC peptide. It counts as functional. The essentials: as §2
For series [34], the system named is Peritoneal macrophage. The series is described as follows: Effect on Porphyromonas gingivalis-induced TNFalpha expression in wild type mouse primary peritoneal macrophages at 1 mg/ml after 3 hrs by ELISA relative to control. It counts as functional. The essentials:
as §5

Calls of active or inactive are those of the source. No cut-off for these calls is given here.

Take `CC(=O)N[C@H]1[C@@H](OCc2ccccc2)O[C@@H]2COC(C)(C)O[C@H]2[C@@H]1O[C@H](C)C(=O)N[C@@H](C)C(=O)N[C@H](CCC(=O)OCc1ccccc1)C(N)=O`: the outcome in series [1], in series [2], in series [3], in series [4], in series [5] and in series [6] was Active. Further, the result in series [7] was Active.

For the molecule `CC(=O)N[C@H]1C(O)O[C@H](CO)[C@@H](O)[C@@H]1O[C@H](C)C(=O)N[C@@H](C)C(=O)N[C@H](CCC(=O)O)C(N)=O` (some centres not stated) [MURAMYL DIPEPTIDE], the Activity in series [8] is 236%; in series [9] it was 95%; in series [11], 144%; in series [12] it was 84%; in series [14], 129%; in series [16], 565%. Moreover, the Activity in series [18] was 103%; in [19], 136%; in series [20] it was 104%; in series [22], 135%; in series [23] it was 142%; in series [24], 282%. The Activity was 274% in [25]; 106% in [27]; “Toxic” in series [31]; 117% in [32]; 388% in series [33]; 62% in [34]. For the same molecule, in series [10], the viability at 24 h, 100 ug/ml turned out to be 89%. The result in series [13], in series [2], in [28], in series [6] and in [7] was Active. Also, the “fold change (FC)” value in [15] was found to be 5.6. Besides, the outcome in series [17], in [29] and in series [30] was inactive. For the same molecule, the viability at 24 h, 10 ug/ml in series [21] was 92%. For the same molecule, in series [26], the viability at 24 h, 1 mg/ml stood at 88%.
